Assay results taken from ChEMBL document CHEMBL1165988, “Dithiolopyrrolone antibiotic formation induced by adding valeric acid to the culture broth of Saccharothrix algeriensis” (2010).
Values after ≈ are worked out from the molar mass of the structure shown.

Key:
Assay type in all cases: functional
Fusarium graminearum = test: Antimicrobial activity against Fusarium graminearum after 48 to 72 hrs by agar dilution method
Outline: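 Agar dilution MIC on ISP2 medium; fungal plates incubated 48-72 h at 28 °C; each test repeated four times.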

Penicillium expansum = test: Antimicrobial activity against Penicillium expansum after 48 to 72 hrs by agar dilution method
Outline: (§1)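 Filamentous fungi and yeasts tested by conventional agar dilution on ISP2 medium to give MIC; plates incubated at 28 °C and read after 48-72 h; each test repeated four times.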

Staphylococcus aureus = test: Antimicrobial activity against Staphylococcus aureus CIP 7625 after 24 to 48 hrs by agar dilution method
Outline: (§2)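 MIC determined by conventional agar dilution on ISP2 medium; bacterial plates incubated at 37 °C and read for growth inhibition after 24-48 h; each test repeated four times.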

Listeria monocytogenes = test: Antimicrobial activity against Listeria monocytogenes CIP 82110 after 24 to 48 hrs by agar dilution method; outline: as §2
Heyndrickxia coagulans = test: Antimicrobial activity against Bacillus coagulans CIP 6625 after 24 to 48 hrs by agar dilution method; outline: as §2
Micrococcus luteus = test: Antimicrobial activity against Micrococcus luteus ATCC 9314 after 24 to 48 hrs by agar dilution method; outline: as §2
Salmonella enterica = test: Antimicrobial activity against Salmonella enterica CIP 81.3 after 24 to 48 hrs by agar dilution method; outline: as §2
Pseudomonas aeruginosa = test: Antimicrobial activity against Pseudomonas aeruginosa CIP A22 after 24 to 48 hrs by agar dilution method; outline: as §2
Fusarium culmorum = test: Antimicrobial activity against Fusarium culmorum after 48 to 72 hrs by agar dilution method; outline: as §1
Saccharomyces cerevisiae = test: Antimicrobial activity against Saccharomyces cerevisiae ATCC 4226 after 48 to 72 hrs by agar dilution method; outline: as §1
Escherichia coli = test: Antimicrobial activity against Escherichia coli ATCC 10536 after 24 to 48 hrs by agar dilution method; outline: as §2
Candida albicans = test: Antimicrobial activity against Candida albicans IPA 200 after 48 to 72 hrs by agar dilution method; outline: as §1
Fusarium oxysporum = test: Antimicrobial activity against Fusarium oxysporum f.sp. lini (Foln 3-5) after 48 to 72 hrs by agar dilution method; outline: as §1
Klebsiella pneumoniae = test: Antimicrobial activity against Klebsiella pneumoniae CIP 82.91 after 24 to 48 hrs by agar dilution method; outline: as §2
Aspergillus carbonarius = test: Antimicrobial activity against Aspergillus carbonarius M333 after 48 to 72 hrs by agar dilution method; outline: as §1
Fusarium equiseti = test: Antimicrobial activity against Fusarium equiseti after 48 to 72 hrs by agar dilution method; outline: as §1
Fusarium verticillioides = test: Antimicrobial activity against Fusarium moniliforme after 48 to 72 hrs by agar dilution method; outline: as §1
[1] = system: Agrobacterium tumefaciens; test: Antimicrobial activity against Agrobacterium tumefaciens no. 2410 LB after 24 to 48 hrs by agar dilution method; outline: as §2
Bacillus subtilis = test: Antimicrobial activity against Bacillus subtilis ATCC 6633 after 24 to 48 hrs by agar dilution method; outline: as §2
Umbelopsis ramanniana = test: Antimicrobial activity against Mucor ramannianus NRRL 1829 after 48 to 72 hrs by agar dilution method; outline: as §1

| Compound | MIC (Fusarium graminearum) [µg/mL] | MIC (Penicillium expansum) [µg/mL] | MIC (Staphylococcus aureus) [µg/mL] | MIC (Listeria monocytogenes) [µg/mL] | MIC (Heyndrickxia coagulans) [µg/mL] | MIC (Micrococcus luteus) [µg/mL] | MIC (Salmonella enterica) [µg/mL] | MIC (Pseudomonas aeruginosa) [µg/mL] | MIC (Fusarium culmorum) [µg/mL] | MIC (Saccharomyces cerevisiae) [µg/mL] | MIC (Escherichia coli) [µg/mL] | MIC (Candida albicans) [µg/mL] | MIC (Fusarium oxysporum) [µg/mL] | MIC (Klebsiella pneumoniae) [µg/mL] | MIC (Aspergillus carbonarius) [µg/mL] | MIC (Fusarium equiseti) [µg/mL] | MIC (Fusarium verticillioides) [µg/mL] | MIC [1] [µg/mL] | MIC (Bacillus subtilis) [µg/mL] | MIC (Umbelopsis ramanniana) [µg/mL] |
| --- | --- | --- | --- | --- | --- | --- | --- | --- | --- | --- | --- | --- | --- | --- | --- | --- | --- | --- | --- | --- |
| CCCCC(=O)Nc1c2sscc-2n(C)c1=O [VALERYLPYRROTHINE] | 75 (≈ 277 µM) | 20 (≈ 74 µM) | 75 (≈ 277 µM) | > 100 | 20 (≈ 74 µM) | 40 (≈ 148 µM) | > 100 | > 100 | 20 (≈ 74 µM) | 10 (≈ 37 µM) | > 100 | 20 (≈ 74 µM) | 50 (≈ 185 µM) | > 100 | 20 (≈ 74 µM) | 20 (≈ 74 µM) | 75 (≈ 277 µM) | > 100 | 20 (≈ 74 µM) | 10 (≈ 37 µM) |
| Cn1c2cssc-2c(NC=O)c1=O [FORMYLPYRROTHINE] | 40 (≈ 187 µM) | 3 (≈ 14 µM) | 2 (≈ 9.33 µM) | 20 (≈ 93.3 µM) | 2 (≈ 9.33 µM) | 3 (≈ 14 µM) | > 100 | > 100 | 10 (≈ 46.7 µM) | 75 (≈ 350 µM) | 40 (≈ 187 µM) | 75 (≈ 350 µM) | 30 (≈ 140 µM) | > 100 | 50 (≈ 233 µM) | 10 (≈ 46.7 µM) | 75 (≈ 350 µM) | > 100 | 2 (≈ 9.33 µM) | 10 (≈ 46.7 µM) |
| CCC(=O)Nc1c2sscc-2n(C)c1=O [AUREOTHRICIN] | 75 (≈ 310 µM) | 20 (≈ 82.5 µM) | 100 (≈ 413 µM) | > 100 | 20 (≈ 82.5 µM) | 20 (≈ 82.5 µM) | > 100 | > 100 | 20 (≈ 82.5 µM) | 40 (≈ 165 µM) | 75 (≈ 310 µM) | 75 (≈ 310 µM) | 40 (≈ 165 µM) | > 100 | 40 (≈ 165 µM) | 20 (≈ 82.5 µM) | 75 (≈ 310 µM) | > 100 | 20 (≈ 82.5 µM) | 20 (≈ 82.5 µM) |
